The source of these data is ChEMBL document CHEMBL1149884, “Investigating biological activity spectrum for novel quinoline analogues 2: hydroxyquinolinecarboxamides with photosynthesis-inhibiting activity” (Bioorg Med Chem, 2008).

The source made the active and inactive calls. The calls are words filed in the database; no cut-off is given here.

One data set has as its system Chlorella vulgaris. Nature of the data set: Herbicidal activity against Chlorella vulgaris Beij assessed as decrease in chlorophyll content after 7 days. The format is functional, organism-based. Particulars: for IC50: 168 h. The procedure, abridged: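 C. vulgaris grown statically at room temperature (16 h light/8 h dark, 80 µmol/m² s PAR, pH 7.2), starting Chl 0.01 mg/L. Exposed 7 days to 100, 75, 50, 25, 8.3, 4.2, 0.83 µmol/L (DMSO ≤0.25%, matched DMSO controls). Chl read spectrophotometrically after methanol extraction. IC50 = 50% Chl decrease vs control, else mean % of control over 100–0.83 µmol/L ± SD.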

Data set [1] in a line: Lipophilicity, log K of the compound. The format is physicochemical. In outline: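 Isocratic RP-HPLC on end-capped C18 column, methanol as organic modifier. Retention times taken in minutes. Capacity factor K derived from them, and log K used as a lipophilicity index.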
The next data set concerns Spinacia oleracea. Description: Herbicidal activity in Spinacia oleracea assessed as inhibition of photosynthetic electron transport by decrease in oxygen evolution. The format is functional. The procedure, abridged: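 Spinach chloroplast PET measured as oxygen evolution in phosphate buffer (0.02 mol/L, pH 7.2) with sucrose 0.4 mol/L, MgCl₂ 0.005 mol/L, NaCl 0.015 mol/L. Chl 30 mg/L, halogen lamp irradiation (~100 W/m², 10 cm, water filter), 22 °C. IC50 = molar concentration giving 50% decrease in oxygen evolution vs untreated control.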

The IC50 is the midpoint of a concentration-inhibition curve. Consider `Cc1ccc2c([N+](=O)[O-])cc(C(=O)NC(C)c3ccc(F)cc3)c(O)c2n1` (stereo unspecified), for which the figures for the IC50 with Chlorella vulgaris and in the data set with Spinacia oleracea were 43.6 µM and 8.7 µM, respectively. Moreover, the “log K” value in data set [1] was found to be 0.4283.

Take `Cc1ccc2ccc(C(=O)NCc3ccccc3)c(O)c2n1`: the IC50 with Chlorella vulgaris came to 17.2 µM. In addition, the “log K” value in data set [1] is recorded as 0.2812. The outcome in the data set on Spinacia oleracea was inactive.

Turning to `Cc1ccc2c([N+](=O)[O-])cc(C(=O)NCc3ccccc3)c(O)c2n1`, the result in the data set with Chlorella vulgaris was inactive. Further, the “log K” value in data set [1] is recorded as 0.4021. The IC50 with Spinacia oleracea was 32 µM.

Turning to `Cc1ccc2c(O)c(C(=O)NC(=O)NC(=O)c3ccc4nc(C)ccc4c3O)ccc2n1`, the half-inhibitory concentration (IC50) in the data set on Chlorella vulgaris turned out to be 5.5 µM; in the data set with Spinacia oleracea, 833 µM. The “log K” value in data set [1] is given as 0.612.

Turning to `Cc1ccc(CNC(=O)c2cc([N+](=O)[O-])c3ccc(C)nc3c2O)cc1`, the outcome with Chlorella vulgaris was inactive. Also, the “log K” value in data set [1] came to 0.4304. In addition, the IC50 with Spinacia oleracea was found to be 107 µM.

With `Cc1ccc(CNC(=O)c2ccc3ccc(C)nc3c2O)cc1`, the 50% inhibitory concentration (IC50) with Chlorella vulgaris came to 7.2 µM. Besides, the “log K” value in data set [1] was found to be 0.3793. Moreover, the result in the data set on Spinacia oleracea was inactive.

In the case of `CN(C)C(=O)Nc1ccc(Cl)c(Cl)c1` [DCMU], the IC50 in the data set on Spinacia oleracea came out at 1.9 µM.

For `Cc1ccc2ccc(C(=O)NCc3ccc(F)cc3)c(O)c2n1`, in the data set on Chlorella vulgaris, the half-inhibitory concentration (IC50) was found to be 158 µM. In data set [1], the “log K” value was 0.3389. Further, in the data set with Spinacia oleracea, the result was inactive.

For `Cc1ccc2c([N+](=O)[O-])cc(C(=O)NCc3ccc(F)cc3)c(O)c2n1`, the result with Chlorella vulgaris was inactive. The “log K” value in data set [1] came out at 0.4136. Moreover, in the data set with Spinacia oleracea, the 50% inhibitory concentration (IC50) is 95 µM.

Regarding `Cc1ccc2ccc(C(=O)NCCCNC(=O)c3ccc4ccc(C)nc4c3O)c(O)c2n1`, the 50% inhibitory concentration (IC50) with Chlorella vulgaris amounted to 149 µM. The “log K” value in data set [1] is 0.1168. Also, the result in the data set with Spinacia oleracea was inactive.

In the case of `Cc1ccc2ccc(C(=O)NCCNC(=O)c3ccc4ccc(C)nc4c3O)c(O)c2n1`, the half-maximal inhibitory concentration (IC50) in the data set with Chlorella vulgaris came to 93.7 µM. For the same compound, in data set [1], the “log K” value came to 0.1109. For the same compound, the outcome in the data set with Spinacia oleracea was inactive.

Take `Cc1ccc2ccc(C(=O)NNC(=O)c3ccccc3O)c(O)c2n1`: the result in the data set on Chlorella vulgaris and in the data set with Spinacia oleracea was inactive. In data set [1] (octanol/water), the “log K” value amounted to 0.6361.

Regarding `Cc1ccc2ccc(C(=O)NCCc3ccc(F)cc3)c(O)c2n1`, the 50% inhibitory concentration (IC50) with Chlorella vulgaris came out at 15.9 µM. Besides, the “log K” value in data set [1] came out at 0.3342. Moreover, in the data set with Spinacia oleracea, the result was inactive.

Turning to `Cc1ccc2ccc(C(=O)NC(C)c3ccc(F)cc3)c(O)c2n1` (stereo unspecified), the IC50 in the data set with Chlorella vulgaris amounted to 83.3 µM. For the same compound, in data set [1], the “log K” value worked out at 0.372. Also, in the data set with Spinacia oleracea, the outcome was inactive.

Regarding `Cc1ccc2c(O)c(C(=O)NC(C)c3ccc(F)cc3)ccc2n1` (stereo unspecified), in data set [1], the “log K” value is reported as 0.3663. For the same compound, the concentration for half-maximal inhibition (IC50) in the data set on Spinacia oleracea came to 426 µM.

`Cc1ccc(CNC(=O)c2ccc3nc(C)ccc3c2O)cc1`: the “log K” value in data set [1] was 0.38. The IC50 in the data set on Spinacia oleracea was determined as 468 µM.

As for `COc1ccc(CNC(=O)c2ccc3ccc(C)nc3c2O)cc1`, in the data set with Chlorella vulgaris, the concentration for half-maximal inhibition (IC50) came to 4.8 µM. In addition, in data set [1], the “log K” value stood at 0.2843. Besides, the result with Spinacia oleracea was inactive.

For the compound `Cc1ccc2c(O)c(C(=O)NCCCNC(=O)c3ccc4nc(C)ccc4c3O)ccc2n1`, the IC50 was 19.5 µM with Chlorella vulgaris and 819 µM with Spinacia oleracea. In addition, the “log K” value in data set [1] is on record as 0.1203.

On to `Cc1ccc2c(O)c(C(=O)NCCc3ccc(O)cc3)ccc2n1`, for which the “log K” value in data set [1] is recorded as 0.3775. The IC50 in the data set on Spinacia oleracea turned out to be 16 µM.

With `Cc1ccc2ccc(C(=O)NCCCCc3ccccc3)c(O)c2n1`, the IC50 in the data set on Chlorella vulgaris was determined as 8.5 µM. In data set [1], the “log K” value amounted to 0.5075. Moreover, in the data set on Spinacia oleracea, the result was inactive.

As to `Cc1ccc2c(O)c(C(=O)Nc3ccc(Cl)cc3)ccc2n1`, the IC50 in the data set with Chlorella vulgaris amounted to 23.8 µM; with Spinacia oleracea, 265 µM. Further, in data set [1], the “log K” value was 0.3812.

As for `Cc1ccc2c(O)c(C(=O)NCCCCc3ccccc3)ccc2n1`, the IC50 was determined as 10.9 µM in the data set on Chlorella vulgaris and 7.2 µM in the data set on Spinacia oleracea. Moreover, the “log K” value in data set [1] amounted to 0.4173.

With `COc1ccc(CNC(=O)c2cc([N+](=O)[O-])c3ccc(C)nc3c2O)cc1`, in the data set with Chlorella vulgaris, the result was inactive. Also, the “log K” value in data set [1] was 0.4087. Moreover, the half-inhibitory concentration (IC50) with Spinacia oleracea was 137 µM.

As for `Cc1ccc2ccc(C(=O)NCCO)c(O)c2n1`, the outcome with Chlorella vulgaris and with Spinacia oleracea was inactive. Moreover, the “log K” value in data set [1] is 0.2629.

With `Cc1ccc2ccc(C(=O)NCCc3ccccc3)c(O)c2n1`, the “log K” value in data set [1] is on record as 0.2404. The result in the data set on Spinacia oleracea was inactive.

`Cc1ccc2c(O)c(C(=O)Nc3ccc4c(O)c(C(=O)O)cc([N+](=O)[O-])c4n3)ccc2n1`: the “log K” value in data set [1] is listed as 0.4072. The IC50 in the data set on Spinacia oleracea worked out at 114 µM.
